Reference: ChEMBL document CHEMBL1121641, “Synthesis and anticonvulsant activity of N-(benzoylalkyl)imidazoles and N-(omega-phenyl-omega-hydroxyalkyl)imidazoles” (J Med Chem, 1981)

Experiments:
[1] = Lethal dose in mice determined after intraperitoneal administration.; assay type: toxicity, organism-based; conditions: mouse, in vivo, ip
In short: (§1)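 Mice dosed ip or po with aqueous solution or suspension in 10% aqueous acacia gum, 10 animals per dose. Mortality recorded over 7 days, with behavioural symptoms observed by the Irwin scheme. LD50 derived from dose–mortality data.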

Mus musculus [2] = test: Anticonvulsant activity by the maximal electroshock test in mice by intraperitoneal administration; assay type: functional; conditions: ip
In short: (§2)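 Mice, groups of 10; compounds given ip or po as aqueous solutions or suspensions in 10% aqueous acacia gum. Maximal seizures elicited 30-60 min after dosing by 60-Hz alternating current, 25 mA for 0.2 s via corneal electrodes. Absence of tonic-extensor seizure scored as protection. ED50 by Litchfield-Wilcoxon with 95% confidence limits, or estimated graphically.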

Mus musculus [3] = test: Anticonvulsant activity was evaluated by the maximal electroshock test in mice, administered orally; assay type: functional; conditions: po; in short: as §2
[4] = Partition coefficient (logP); assay type: physicochemical; conditions: octanol/water
In short: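 Octanol partitioning at room temperature (20 ± 5 °C) with gentle shaking for 6 h, then centrifugation for 15 min at 2000 rpm. Octanol phase quantified by gas chromatography. Amount in the second phase taken as total sample minus the octanol amount.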

[5] = Ionization constant was determined by potentiometric titration at 22 degree C; assay type: physicochemical
In short: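 Methanolic-aqueous 10⁻³ M solutions of the hydrochloride salts titrated with 0.02 M KOH. Glass-calomel electrode system read on an expanded pH scale. pKa' obtained by the Albert-Serjeant procedure.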

[6] = Lethal dose determined in mice after oral administration; assay type: toxicity, organism-based; conditions: mouse, in vivo; in short: as §1

| Structure (SMILES) | LD50 [1] | ED50 (Mus musculus [2]) | ED50 (Mus musculus [3]) | logP [4] | pKa [5] | LD50 [6] |
| --- | --- | --- | --- | --- | --- | --- |
| CC(C)(C(=O)c1ccc(CCc2ccccc2)cc1)n1ccnc1 | 180 mg/kg | 29.5 mg/kg | > 36 mg/kg | – | – | – |
| O=C(Cn1ccnc1)c1ccccc1 | 360 mg/kg | > 72 mg/kg | – | 1.03 | 6.32 | – |
| Cl.OC(CCn1ccnc1)c1ccc(CCc2ccccc2)cc1 (centres undefined) | 420 mg/kg | 21 mg/kg | 24.7 mg/kg | – | – | 560 mg/kg |
| CC(C(O)c1ccc(-c2ccccc2)cc1)n1ccnc1.Cl (centres undefined) | 655 mg/kg | 19.6 mg/kg | 24.7 mg/kg | – | – | 570 mg/kg |
| CC(C)(C(O)c1ccc(-c2ccccc2)cc1)n1ccnc1.Cl (centres undefined) | 420 mg/kg | 23.8 mg/kg | 25.1 mg/kg | – | – | 2400 mg/kg |
| CC(Cn1ccnc1)C(=O)c1ccc(-c2ccccc2)cc1 (centres undefined) | 130 mg/kg | 19.5 mg/kg | > 26 mg/kg | – | – | – |
| O=C(Cn1ccnc1)c1ccc(Cl)cc1Cl | 420 mg/kg | > 84 mg/kg | > 84 mg/kg | – | – | – |
| CCC1(c2ccccc2)C(=O)NC(=O)NC1=O.Cl [PHENOBARBITAL HYDROCHLORIDE] | 235 mg/kg | 22.5 mg/kg | 17.6 mg/kg | – | – | 237 mg/kg |
| Cl.OC(Cn1ccnc1)c1ccc(-c2ccccc2)cc1 (centres undefined) | 1150 mg/kg | 45 mg/kg | 31 mg/kg | – | – | > 30000 mg/kg |
| Cl.OC(Cn1ccnc1)c1ccc(Oc2ccccc2)cc1 (centres undefined) | 360 mg/kg | 31.1 mg/kg | > 48 mg/kg | – | – | – |
| CS(=O)(=O)Nc1ccc(C(=O)Cn2ccnc2)cc1 | > 3000 mg/kg | > 300 mg/kg | > 300 mg/kg | – | – | > 3000 mg/kg |
| Cl.Nc1ccc(C(O)Cn2ccnc2)cc1 (centres undefined) | 875 mg/kg | > 175 mg/kg | > 175 mg/kg | – | – | – |
| CC(C)(C(O)c1ccc(CCc2ccccc2)cc1)n1ccnc1.Cl (centres undefined) | 240 mg/kg | 22.4 mg/kg | > 48 mg/kg | – | – | – |
| O=C(CCn1ccnc1)c1ccc(CCc2ccccc2)cc1 | > 3000 mg/kg | 28.6 mg/kg | 112 mg/kg | – | – | 2100 mg/kg |
| O=C(Cn1ccnc1)c1ccc(CCc2ccccc2)cc1 | – | 12.7 mg/kg | 36.9 mg/kg | – | – | – |
| CC(C(O)c1ccc(CCc2ccccc2)cc1)n1ccnc1.Cl (centres undefined) | 180 mg/kg | 15 mg/kg | 36 mg/kg | – | – | – |
| O=C(CCn1ccnc1)c1ccc(-c2ccccc2)cc1 | – | 35.1 mg/kg | 40.5 mg/kg | – | – | 1150 mg/kg |
| CC(C)(C)c1ccc(C(O)Cn2ccnc2)cc1.Cl (centres undefined) | 210 mg/kg | 42 mg/kg | > 42 mg/kg | – | – | – |
| COc1ccc(C(O)Cn2ccnc2)cc1.Cl (centres undefined) | 360 mg/kg | > 72 mg/kg | – | – | – | – |
| CCC(C)c1ccc(C(O)Cn2ccnc2)cc1.Cl (centres undefined) | 210 mg/kg | 28.5 mg/kg | 31.2 mg/kg | – | – | – |
| O=C(Cn1ccnc1)c1cccc(-c2ccccc2)c1 | 210 mg/kg | 11.2 mg/kg | 21 mg/kg | – | – | 750 mg/kg |
| O=C(Cn1ccnc1)c1ccc([N+](=O)[O-])cc1 | 360 mg/kg | > 72 mg/kg | > 72 mg/kg | – | – | – |
| O=C(Cn1ccnc1)c1ccc(-c2ccccc2)cc1 | 1550 mg/kg | 61.3 mg/kg | 78.3 mg/kg | – | – | 2400 mg/kg |
| O=C(Cn1ccnc1)c1ccc(Oc2ccccc2)cc1 | 100 mg/kg | > 20 mg/kg | > 20 mg/kg | – | – | – |
| O=C(Cn1ccnc1)c1ccc(Cl)cc1 | 240 mg/kg | > 48 mg/kg | > 48 mg/kg | – | – | – |
| CCC(C)c1ccc(C(=O)Cn2ccnc2)cc1 (centres undefined) | 115 mg/kg | > 23 mg/kg | > 23 mg/kg | – | – | – |

| Structure (SMILES) | LD50 [1] | ED50 (Mus musculus [2]) | ED50 (Mus musculus [3]) | logP [4] | pKa [5] | LD50 [6] |
| --- | --- | --- | --- | --- | --- | --- |
| CC(=O)Nc1ccc(C(=O)Cn2ccnc2)cc1 | 1000 mg/kg | > 200 mg/kg | > 200 mg/kg | – | – | – |
| Cl.OC(Cn1ccnc1)c1ccccc1 (centres undefined) | 210 mg/kg | > 42 mg/kg | – | 0.99 | 6.68 | – |
| CC(C)(C(=O)c1ccc(-c2ccccc2)cc1)n1ccnc1 | > 3000 mg/kg | 38 mg/kg | 42.9 mg/kg | – | – | 1870 mg/kg |
| Cl.OC(Cn1ccnc1)c1ccc(C2CCCCC2)cc1 (centres undefined) | 490 mg/kg | 53 mg/kg | 59.6 mg/kg | – | – | 2700 mg/kg |
| Cl.Oc1ccc(C(O)Cn2ccnc2)cc1 (centres undefined) | 1000 mg/kg | > 200 mg/kg | > 200 mg/kg | – | – | – |
| CC(Cn1ccnc1)C(O)c1ccc(-c2ccccc2)cc1.Cl (centres undefined) | 210 mg/kg | 25.7 mg/kg | 32.3 mg/kg | – | – | – |
| OC(Cn1ccnc1)c1ccc(Cl)cc1 (centres undefined) | 270 mg/kg | 31 mg/kg | > 54 mg/kg | – | – | – |
| Cl.OC(Cn1ccnc1)c1ccc(CCc2ccccc2)cc1 (centres undefined) | 270 mg/kg | 5.3 mg/kg | 10.2 mg/kg | – | – | 434 mg/kg |
| Cl.OC(CCn1ccnc1)c1ccc(-c2ccccc2)cc1 (centres undefined) | 360 mg/kg | 44 mg/kg | 53.5 mg/kg | – | – | – |
| Cl.O=C1NC(=O)C(c2ccccc2)(c2ccccc2)N1 [PHENYTOIN CHLORIDE] | – | 8.5 mg/kg | 9.7 mg/kg | – | – | – |
| O=C(Cn1ccnc1)c1ccccc1Cl | 360 mg/kg | – | – | – | – | – |
| COc1ccc(C(=O)Cn2ccnc2)cc1 | 270 mg/kg | > 54 mg/kg | – | – | – | – |
| CC(C)(C)c1ccc(C(=O)Cn2ccnc2)cc1 | 100 mg/kg | > 20 mg/kg | > 20 mg/kg | – | – | – |
| Cl.Oc1ccc(C(O)Cn2ccnc2)cc1O (centres undefined) | 1150 mg/kg | > 230 mg/kg | > 230 mg/kg | – | – | – |
| OC(Cn1ccnc1)c1ccc(Cl)cc1Cl (centres undefined) | 300 mg/kg | 39.7 mg/kg | 39.7 mg/kg | – | – | – |
| CC(C(=O)c1ccc(-c2ccccc2)cc1)n1ccnc1 (centres undefined) | 87.5 mg/kg | 13.4 mg/kg | > 18 mg/kg | – | – | – |
| Nc1ccc(C(=O)Cn2ccnc2)cc1 | 360 mg/kg | > 72 mg/kg | > 72 mg/kg | – | – | – |
| O=C(Cn1ccnc1)c1ccc(C2CCCCC2)cc1 | > 3000 mg/kg | 62.2 mg/kg | 89.9 mg/kg | – | – | 2100 mg/kg |
| O=C(Cn1ccnc1)c1ccc(O)cc1 | 750 mg/kg | > 150 mg/kg | > 150 mg/kg | – | – | – |
| CC(C(=O)c1ccc(CCc2ccccc2)cc1)n1ccnc1 (centres undefined) | 115 mg/kg | > 23 mg/kg | > 23 mg/kg | – | – | – |
| Cl.OC(Cn1ccnc1)c1ccccc1-c1ccccc1 (centres undefined) | 155 mg/kg | 18.8 mg/kg | 24.5 mg/kg | – | – | 300 mg/kg |
| Cl.OC(Cn1ccnc1)c1cccc(-c2ccccc2)c1 (centres undefined) | 180 mg/kg | 15.8 mg/kg | 25 mg/kg | – | – | – |
| Cl.O=[N+]([O-])c1ccc(C(O)Cn2ccnc2)cc1 (centres undefined) | 490 mg/kg | 98 mg/kg | 98 mg/kg | – | – | – |
| O=C(Cn1ccnc1)c1ccccc1-c1ccccc1 | 115 mg/kg | 13.5 mg/kg | 17.1 mg/kg | – | – | 360 mg/kg |
| O=C(Cn1ccnc1)c1ccc(O)c(O)c1 | 1000 mg/kg | > 200 mg/kg | > 200 mg/kg | – | – | – |
